Reference: ChEMBL document CHEMBL1124792, “Synthesis and structure-activity relationships of 5-substituted 6,8-difluoroquinolones, including sparfloxacin, a new quinolone antibacterial agent with improved potency” (1990)
Converted amounts (≈) assume the structure as drawn.

Assays:
Assay type in all cases: functional
Mus musculus [1] = organism: Mus musculus; experiment: Oral efficacy against Pseudomonas aeruginosa 12 on Systemic Infections in Mice
Method in brief: (§1)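 Groups of at least 10 male Std-ddY mice (20 ± 2 g) were infected ip, with S. pyogenes A65 at 3×10^7 cells or P. aeruginosa 12 at 4×10^3 cells. Compounds were suspended in 0.2% sodium carboxymethylcellulose and given orally at 0 and 6 h postinfection. The result is reported as ED50 in mg/kg.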

Streptococcus pyogenes = experiment: In vitro antibacterial activity against Streptococcus pyogenes A65
Method in brief: (§2)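 Two-fold agar dilution MIC on Mueller-Hinton agar (pH 7.4), following the Japan Society of Chemotherapy MIC Committee method. Inoculum was about 10⁶ CFU, and growth was read after 20 h at 37 °C. MIC is reported in µg/mL.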

Klebsiella pneumoniae = experiment: In vitro antibacterial activity against Klebsiella pneumoniae 13; method in brief: as §2
Mus musculus [2] = organism: Mus musculus; experiment: Oral efficacy against Streptococcus pyogenes A65 on Systemic Infections in Mice; method in brief: as §1
Pseudomonas aeruginosa [3] = experiment: In vitro antibacterial activity against Pseudomonas aeruginosa 12; method in brief: as §2
[4] = test system: Staphylococcus epidermidis; experiment: In vitro antibacterial activity against Streptococcus epidermis 8; method in brief: as §2
Enterobacter cloacae = experiment: In vitro antibacterial activity against Enterobacter cloacae 963
Moraxella bovis = experiment: In vitro antibacterial activity against glucose nonfermenter Moraxella bovis P-7101; method in brief: as §2
Escherichia coli [5] = experiment: In vitro antibacterial activity against Escherichia coli P-5101; method in brief: as §2
Enterococcus faecalis = experiment: In vitro antibacterial activity against Streptococcus faecalis 2473; method in brief: as §2
Escherichia coli [6] = experiment: In vitro antibacterial activity against Escherichia coli NIHJ JC-2; method in brief: as §2
Staphylococcus aureus [7] = experiment: In vitro antibacterial activity against Staphylococcus aureus 209P JC-1; method in brief: as §2
Pseudomonas aeruginosa [8] = experiment: In vitro antibacterial activity against Pseudomonas aeruginosa IFO 3445; method in brief: as §2
Serratia marcescens [9] = experiment: In vitro antibacterial activity against Serratia marcescence S-9; method in brief: as §2
Staphylococcus aureus [10] = experiment: In vitro antibacterial activity against Staphylococcus aureus 50774; method in brief: as §2
Serratia marcescens [11] = experiment: In vitro antibacterial activity against Serratia marcescene S-9; method in brief: as §2

Row | MIC (Streptococcus pyogenes) [µg/mL] | MIC (Klebsiella pneumoniae) [µg/mL] | MIC (Pseudomonas aeruginosa [3]) [µg/mL] | MIC [4] [µg/mL] | MIC (Enterobacter cloacae) [µg/mL] | MIC (Moraxella bovis) [µg/mL] | MIC (Escherichia coli [5]) [µg/mL] | MIC (Enterococcus faecalis) [µg/mL] | MIC (Escherichia coli [6]) [µg/mL] | MIC (Staphylococcus aureus [7]) [µg/mL] | MIC (Pseudomonas aeruginosa [8]) [µg/mL] | MIC (Serratia marcescens [9]) [µg/mL] | MIC (Staphylococcus aureus [10]) [µg/mL] | MIC (Serratia marcescens [11]) [µg/mL] | Compound | ED50 (Mus musculus [1]) [mg/kg] | ED50 (Mus musculus [2]) [mg/kg]
1 | 0.39 (≈ 0.96 µM) | 0.1 (≈ 0.246 µM) | 0.39 (≈ 0.96 µM) | 0.05 (≈ 0.123 µM) | 0.05 (≈ 0.123 µM) | 0.78 (≈ 1.92 µM) | 0.0125 (≈ 0.0308 µM) | 0.39 (≈ 0.96 µM) | 0.025 (≈ 0.0615 µM) | 0.05 (≈ 0.123 µM) | 0.78 (≈ 1.92 µM) | 0.2 (≈ 0.492 µM) | 0.025 (≈ 0.0615 µM) | – | C[C@@H]1CN(c2c(F)c(N)c3c(=O)c(C(=O)O)cn(C4CC4)c3c2F)C[C@H](C)N1C | 2.21 | 5.64
2 | 0.39 (≈ 0.994 µM) | 0.1 (≈ 0.255 µM) | 0.78 (≈ 1.99 µM) | 0.0125 (≈ 0.0319 µM) | 0.1 (≈ 0.255 µM) | 0.78 (≈ 1.99 µM) | 0.0125 (≈ 0.0319 µM) | 0.39 (≈ 0.994 µM) | 0.0125 (≈ 0.0319 µM) | 0.025 (≈ 0.0637 µM) | 0.78 (≈ 1.99 µM) | 0.39 (≈ 0.994 µM) | 0.025 (≈ 0.0637 µM) | – | C[C@@H]1CN(c2c(F)c(N)c3c(=O)c(C(=O)O)cn(C4CC4)c3c2F)C[C@@H](C)N1 (relative stereo) | 6.33 | 7.38
3 | 0.39 (≈ 0.994 µM) | 0.05 (≈ 0.127 µM) | 0.39 (≈ 0.994 µM) | 0.05 (≈ 0.127 µM) | 0.05 (≈ 0.127 µM) | 0.39 (≈ 0.994 µM) | 0.0125 (≈ 0.0319 µM) | 0.78 (≈ 1.99 µM) | 0.0125 (≈ 0.0319 µM) | 0.05 (≈ 0.127 µM) | 0.39 (≈ 0.994 µM) | 0.2 (≈ 0.51 µM) | 0.05 (≈ 0.127 µM) | – | C[C@@H]1CN(c2c(F)c(N)c3c(=O)c(C(=O)O)cn(C4CC4)c3c2F)C[C@H](C)N1 [SPARFLOXACIN] | 1.57 | 3.36
4 | 1.56 (≈ 4.09 µM) | 0.05 (≈ 0.131 µM) | 0.78 (≈ 2.05 µM) | 0.2 (≈ 0.524 µM) | 0.025 (≈ 0.0656 µM) | 1.56 (≈ 4.09 µM) | 0.0063 (≈ 0.0165 µM) | 3.13 (≈ 8.21 µM) | 0.0125 (≈ 0.0328 µM) | 0.2 (≈ 0.524 µM) | 0.78 (≈ 2.05 µM) | – | 0.2 (≈ 0.524 µM) | 0.2 (≈ 0.524 µM) | CC1CN(c2c(F)c(F)c3c(=O)c(C(=O)O)cn(C4CC4)c3c2F)CCN1 (stereo not given) | 2.46 | 17.3
5 | 0.2 (≈ 0.505 µM) | 0.025 (≈ 0.0631 µM) | 0.2 (≈ 0.505 µM) | 0.0125 (≈ 0.0315 µM) | 0.025 (≈ 0.0631 µM) | 0.39 (≈ 0.984 µM) | 0.0063 (≈ 0.0159 µM) | 0.39 (≈ 0.984 µM) | 0.0063 (≈ 0.0159 µM) | 0.025 (≈ 0.0631 µM) | 0.39 (≈ 0.984 µM) | 0.1 (≈ 0.252 µM) | 0.0125 (≈ 0.0315 µM) | – | Nc1c(F)c(N2CCNC(CF)C2)c(F)c2c1c(=O)c(C(=O)O)cn2C1CC1 (stereo not given) | 7.02 | 17.4
6 | 0.78 (≈ 2.06 µM) | 0.1 (≈ 0.264 µM) | 0.78 (≈ 2.06 µM) | 0.1 (≈ 0.264 µM) | 0.05 (≈ 0.132 µM) | 1.56 (≈ 4.11 µM) | 0.025 (≈ 0.0659 µM) | 1.56 (≈ 4.11 µM) | 0.025 (≈ 0.0659 µM) | 0.2 (≈ 0.527 µM) | 0.78 (≈ 2.06 µM) | 0.1 (≈ 0.264 µM) | 0.2 (≈ 0.527 µM) | – | CC1CN(c2c(F)c(O)c3c(=O)c(C(=O)O)cn(C4CC4)c3c2F)CCN1 (stereo not given) | 5.97 | 12.5
